What was measured:
[1] = target: T1, PIF pocket of PDK1 (Homo sapiens, UniProt O15530); experiment: Fluorescence polarization; assay type: binding
T1 sequence (O15530 1-556): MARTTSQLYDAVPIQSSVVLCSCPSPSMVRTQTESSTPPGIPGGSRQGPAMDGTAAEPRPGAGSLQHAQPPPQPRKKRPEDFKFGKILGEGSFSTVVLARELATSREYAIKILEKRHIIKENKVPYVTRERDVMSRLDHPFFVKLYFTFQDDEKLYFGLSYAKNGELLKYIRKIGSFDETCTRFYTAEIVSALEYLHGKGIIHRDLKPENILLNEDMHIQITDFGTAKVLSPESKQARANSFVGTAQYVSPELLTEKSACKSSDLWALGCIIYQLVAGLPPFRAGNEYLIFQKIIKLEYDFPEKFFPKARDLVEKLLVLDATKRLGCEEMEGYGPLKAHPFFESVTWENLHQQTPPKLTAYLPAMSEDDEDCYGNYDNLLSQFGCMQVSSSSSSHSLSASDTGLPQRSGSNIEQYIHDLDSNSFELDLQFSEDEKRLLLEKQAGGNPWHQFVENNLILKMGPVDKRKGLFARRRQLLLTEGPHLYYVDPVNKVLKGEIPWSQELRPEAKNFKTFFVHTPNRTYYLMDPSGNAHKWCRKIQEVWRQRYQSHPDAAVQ

[2] = target: T2, PDK1 (Homo sapiens, UniProt O15530); assay type: biochemical; details: short peptide substrate, in vitro
T2 sequence (O15530 1-556): T1 sequence (O15530 1-556)

[3] = test system: cruzain; experiment: Cruzain assay; assay type: biochemical; details: unrelated enzyme, test for aggregation-based mechanism
Method in brief: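 Test compound preincubated 5 min with 0.8 nM cruzain in 100 mM sodium acetate, pH 5.5, 5 mM DTT, with 0.01% Triton X-100 added where indicated. Reaction started with Z-FR-AMC; final 0.4 nM cruzain, 2.5 μM substrate, 0.5% DMSO. Fluorescence increase (ex 355/em 460 nm) recorded over 5 min. Run in duplicate; DMSO-only controls.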

[4] = Dynamic light scattering; assay type: physicochemical; details: under assay conditions
Method in brief: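 Concentrated DMSO stocks of test compound diluted in assay buffer to a final 3.2% DMSO. Light scattering read with a 55 mW laser at 826.6 nm, 100% laser power, detector at 90°. Single-point measurements reported.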

Row | Compound | LE (ligand efficiency) ([1]; binding energy (ΔG, kcal/mol) per non-hydrogen atom) | Maximal stimulation of PDK1 activity [2] | Nonspecific inhibition of cruzain [3] | Formation of colloidal aggregates [4] | Binding to PDK1 (in words) ([1]; FP competitive binding assay)
1 | Cc1ccc(OCCSc2nc3ccccc3n2CC(=O)O)c(C)c1 [compound 1] | 0.25 kcal/mol per non-hydrogen atom | ~ 1.8 fold | nor did either compound nonspecifically inhibit | Neither compound formed colloidal aggregates | –
2 | O=C(O)C/C(=C/c1cccc(C(F)(F)F)c1)c1nc2ccccc2o1 [compound 2] | – | – | – | – | negligible
3 | O=P(O)(O)[C@H](NC[C@@H]1CCCc2ccccc21)c1ccc(F)cc1 [compound 3] | – | ~ 1.8 fold | nor did either compound nonspecifically inhibit | Neither compound formed colloidal aggregates | –

— PMC5099076 (Journal of medicinal chemistry, 2015)
